Measured values reported in ChEMBL document CHEMBL5338794, “Optimization of Orally Bioavailable Antileishmanial 2,4,5-Trisubstituted Benzamides” (J Med Chem, 2023).
≈ marks a conversion by molar mass, not a printed value.

How the values were obtained:
[1] = test system: Leishmania mexicana; experiment: Antileishmanial activity against renilla luciferase-expressing Leishmania mexicana promastigotes infected in mouse J774.A1 cells assessed as inhibition of intracellular amastigotes growth incubated for 96 hrs by Renilla luciferase assay; type: functional, organism-based; details: J774.A1, 96 h
[2] = Metabolic stability in CD-1 mouse liver microsomes assessed as half life at 1 uM and measured upto 60 mins in presence of NADPH regenerating system by LC-MS/MS analysis; type: ADME, Microsome; details: 1 h
Outline: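 Half-life and intrinsic clearance determined by incubation with mouse liver microsomes.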

[3] = test system: BJ; experiment: Cytotoxicity against human BJ cells assessed as reduction in cell viability incubated for 72 hrs by Cell TiterGlo assay; type: functional, cell-based
[4] = Kinetic aqueous solubility of the compound in PBS at pH 7.4 incubated for 18 hrs by LC-MS analysis; type: physicochemical; details: read-out: Kinetic_solubility

SMILES | EC50 [1] | t1/2 [2] | EC50 [3] | solubility kinetic at 18 h [4]
Cc1ccc(NC(=O)c2cc([N+](=O)[O-])c(F)cc2Cl)cc1 | 1.2 µM |  |  | 
Cc1ccc(-c2nc3ccccc3o2)cc1NC(=O)c1cc([N+](=O)[O-])c(N2CCNCC2)cc1Cl | 0.2 µM | 120 min | 19.1 µM | 12.8 µM (≈ 6.3 µg/mL)
Cc1cc(Cl)c(Cl)cc1NC(=O)c1cc([N+](=O)[O-])c(F)cc1Cl | 0.8 µM |  | 4.2 µM | 
O=C(Nc1ccc(-c2ccccc2)cc1)c1cc([N+](=O)[O-])c(F)cc1Cl | 1.3 µM |  |  | 
Cc1ccc(-c2nc3ccccc3s2)cc1NC(=O)c1cc([N+](=O)[O-])ccc1C(F)(F)F | 56 µM |  |  | 
Cc1ccc(-c2nc3ccccc3s2)cc1NC(=O)c1cc([N+](=O)[O-])c(NCCNC(=O)OC(C)(C)C)cc1Cl | 0.7 µM |  | > 25 µM | 
O=C(Nc1cccc(-c2nccs2)c1)c1cc([N+](=O)[O-])c(F)cc1F | 0.4 µM |  | 1.5 µM | 
Cc1ccc(-c2nc3ccccc3s2)cc1NC(=O)c1cc([N+](=O)[O-])c(NCCN(C)C)cc1Cl | 0.8 µM |  | 17.2 µM | 
Cc1ccc(-c2nc3ccccc3s2)cc1NC(=O)c1cnccc1Cl | 8.8 µM |  |  | 
Cc1ccc(-c2nc3ccccc3s2)cc1NC(=O)c1ccc(Br)cc1F | 45 µM |  |  | 
O=C(Nc1cnc(Cl)c(Cl)c1)c1ccc(N2CCNCC2)c([N+](=O)[O-])c1 | 1.2 µM |  |  | 
Cc1cc(Cl)c(Cl)cc1NC(=O)c1cc([N+](=O)[O-])c(N2CCNCC2)cc1Cl | 0.1 µM | 56 min | 14.2 µM | 5.3 µM (≈ 2.35 µg/mL)
O=C(Nc1cnc(Cl)c(Cl)c1)c1cc([N+](=O)[O-])c(F)cc1F | 0.2 µM |  | 1.6 µM | 
Cc1cc(Cl)c(Cl)cc1NC(=O)c1ccc(F)c([N+](=O)[O-])c1 | 2.4 µM |  |  | 
Cc1ccc(-c2nc3ccccc3s2)cc1NC(=O)c1cnccc1F | 27 µM |  |  | 
O=C(Nc1cccc(-c2ncco2)c1)c1ccc(N2CCNCC2)c([N+](=O)[O-])c1 | 3.1 µM |  |  | 
O=C(Nc1cccc(Cl)c1)c1cc([N+](=O)[O-])c(F)cc1F | 0.6 µM |  | 1.8 µM | 
O=C(Nc1cccc(Cl)c1)c1ccc(N2CCNCC2)c([N+](=O)[O-])c1 | 1.4 µM |  |  | 
O=C(Nc1ccc(F)c(F)c1)c1cc([N+](=O)[O-])c(F)cc1Cl | 1.3 µM |  |  | 
Cc1ccc(-c2nc3ccccc3s2)cc1NC(=O)c1ccc(Br)cc1Cl | 57 µM |  |  | 
O=C(Nc1cccc(-c2ccccn2)c1)c1cc([N+](=O)[O-])c(F)cc1Cl | 1.1 µM |  |  | 

SMILES | EC50 [1] | t1/2 [2] | EC50 [3] | solubility kinetic at 18 h [4]
O=C(Nc1ccc(Cl)cc1)c1cc([N+](=O)[O-])c(F)cc1Cl | 1.1 µM |  |  | 
Cc1ccc(-c2nc3ccccc3s2)cc1NC(=O)c1cc([N+](=O)[O-])c(N2CCNCC2)cc1Cl | 0.7 µM |  | > 14.5 µM | 
Cc1ccc(-c2nc3ccccc3o2)cc1NC(=O)c1cc([N+](=O)[O-])c(N2CCN(C)CC2)cc1Cl | 0.8 µM |  | 4.6 µM | 
O=C(Nc1cncc(-c2nc3ccccc3o2)c1)c1ccc(N2CCNCC2)c([N+](=O)[O-])c1 | 0.5 µM | 138 min | 20 µM | 15 µM (≈ 6.67 µg/mL)
Cc1cc(Cl)c(Cl)cc1NC(=O)c1ccc(N2CCNCC2)nc1 | 0.9 µM | 30 min | 24 µM | 188 µM (≈ 68.7 µg/mL)
Cc1ccc(-c2nc3ccccc3s2)cc1NC(=O)c1ccc(F)c(C(F)(F)F)c1 | 21 µM |  |  | 
Cc1ccc(-c2nc3ccccc3s2)cc1NC(=O)c1cc([N+](=O)[O-])c(N(C)CCN(C)C)cc1Cl | 0.4 µM |  | 6.1 µM | 
Cc1ccc(-c2nc3ccccc3s2)cc1NC(=O)c1cc([N+](=O)[O-])c(F)cc1F | 0.6 µM | 27 min | > 25 µM | 22 µM (≈ 9.36 µg/mL)
O=C(Nc1ccc(Cl)c(Cl)c1)c1ccc(F)c([N+](=O)[O-])c1 | 1.1 µM |  |  | 
O=C(Nc1cccnc1)c1cc([N+](=O)[O-])c(F)cc1Cl | 4.6 µM |  |  | 
Cc1ccc(-c2nc3ccccc3s2)cc1NC(=O)c1cc([N+](=O)[O-])c(Cl)cc1F | 2 µM |  |  | 
Cc1ccc(Br)cc1NC(=O)c1cc([N+](=O)[O-])c(F)cc1Cl | 1.4 µM |  |  | 
O=C(Nc1cncc(-c2nc3ccccc3o2)c1)c1cc([N+](=O)[O-])c(F)cc1F | 0.5 µM |  | > 30 µM | 
Cc1ccc(-c2nc3ccccc3s2)cc1NC(=O)c1ccc(F)nc1 | 6.4 µM |  |  | 
Cc1ccc(-c2nc3ccccc3s2)cc1NC(=O)c1cc([N+](=O)[O-])c(NC2CCN(C)CC2)cc1Cl | 0.8 µM |  | 9.2 µM | 
Cc1cc(Cl)c(Cl)cc1NC(=O)c1cc([N+](=O)[O-])c(F)cc1F | 0.3 µM |  | 1.3 µM | 
Cc1ccc(-c2nc3ccccc3s2)cc1NC(=O)c1ccc(N2CCNCC2)c([N+](=O)[O-])c1 | 0.3 µM |  | 8.6 µM | 
O=C(Nc1cccc(-c2nccs2)c1)c1cc([N+](=O)[O-])c(F)cc1Cl | 1.3 µM |  |  | 
O=C(Nc1cncc(-c2nc3ccccc3o2)c1)c1cc([N+](=O)[O-])c(F)cc1Cl | 1 µM |  | 2.9 µM | 
Cc1ccc(-c2nc3ccccc3s2)cc1NC(=O)c1cnccc1O | 53 µM |  |  | 
Cc1ccc(-c2nc3ccccc3s2)cc1NC(=O)c1ccc(Cl)nc1 | 8.2 µM |  |  | 

SMILES | EC50 [1] | t1/2 [2] | EC50 [3] | solubility kinetic at 18 h [4]
Cc1ccc(-c2nc3ccccc3s2)cc1NC(=O)c1ccc(F)c([N+](=O)[O-])c1 | 1.2 µM |  |  | 
O=C(Nc1cccc(-c2ncco2)c1)c1cc([N+](=O)[O-])c(F)cc1F | 0.7 µM | 0.6 min | 1.5 µM | 9.4 µM (≈ 3.25 µg/mL)
Cc1ccc(-c2nc3ccccc3s2)cc1NC(=O)c1cc([N+](=O)[O-])c(N2CC3(CNC3)C2)cc1Cl | 0.7 µM |  | 11.3 µM | 
Cc1ccc(-c2nc3ccccc3s2)cc1NC(=O)c1cc([N+](=O)[O-])c(Cl)cc1Cl | 4.3 µM |  |  | 
Cc1ccc(-c2nc3ccccc3s2)cc1NC(=O)c1cc([N+](=O)[O-])c(N2CC3(COC3)C2)cc1Cl | 29 µM |  |  | 
Cc1cc(Cl)c(Cl)cc1NC(=O)c1ccc(N2CCNCC2)c([N+](=O)[O-])c1 | 0.8 µM | 67 min | 24.9 µM | 31 µM (≈ 12.7 µg/mL)
O=C(Nc1cccc(-c2nc3ccccc3o2)c1)c1cc([N+](=O)[O-])c(F)cc1F | 0.8 µM |  | 4.5 µM | 
N#Cc1ccc(NC(=O)c2cc([N+](=O)[O-])c(F)cc2Cl)cc1 | 1 µM |  |  | 
Cc1ccc(C(F)(F)F)cc1NC(=O)c1cc([N+](=O)[O-])c(F)cc1Cl | 1.7 µM |  |  | 
COc1cc(Cl)ncc1C(=O)Nc1cc(-c2nc3ccccc3s2)ccc1C | 42 µM |  |  | 
CC(=O)Nc1cccc(NC(=O)c2cc([N+](=O)[O-])c(F)cc2Cl)c1 | 2.9 µM |  |  | 
CN1CCN(c2cc(Cl)c(C(=O)Nc3cncc(-c4nc5ccccc5s4)c3)cc2[N+](=O)[O-])CC1 | 0.9 µM |  | > 30 µM | 
Cc1ccc(-c2nc3ccccc3s2)cc1NC(=O)c1cnc(Cl)cc1Cl | 9.8 µM |  |  | 
Cc1ccc(-c2nc3ccccc3s2)cc1NC(=O)c1ccc(Cl)c([N+](=O)[O-])c1 | 20 µM |  |  | 
O=C(Nc1ccc(F)cc1)c1cc([N+](=O)[O-])c(F)cc1Cl | 1.2 µM |  |  | 
Cc1ccc(-c2nc3ccccc3s2)cc1NC(=O)c1cc([N+](=O)[O-])ccc1F | 64 µM |  |  | 
Cc1ccc(-c2nc3ccccc3o2)cc1NC(=O)c1cc([N+](=O)[O-])c(F)cc1Cl | 0.4 µM |  | 16 µM | 
Cc1ccc(-c2nc3ccccc3s2)cc1NC(=O)c1cnccc1C#N | 51 µM |  |  | 
O=C(Nc1cncc(-c2nc3ccccc3s2)c1)c1cc([N+](=O)[O-])c(N2CCNCC2)cc1Cl | 0.6 µM | 130 min | 15.3 µM | 6.3 µM (≈ 3.12 µg/mL)
Cc1ccc(-c2nc3ccccc3s2)cc1NC(=O)c1cc([N+](=O)[O-])c(F)cc1Cl | 1.2 µM |  |  | 
Cc1ccc(-c2nc3ccccc3s2)cc1NC(=O)c1cc([N+](=O)[O-])c(N2CC3(CN(C(=O)OC(C)(C)C)C3)C2)cc1Cl | 63 µM |  |  | 

SMILES | EC50 [1] | t1/2 [2] | EC50 [3] | solubility kinetic at 18 h [4]
O=C(Nc1cccc(-c2nccs2)c1)c1cc([N+](=O)[O-])c(N2CCNCC2)cc1Cl | 1.5 µM |  |  | 
O=C(Nc1cncc(-c2nc3ccccc3s2)c1)c1cc([N+](=O)[O-])c(F)cc1Cl | 0.9 µM |  | 4.9 µM | 
Cc1cc(Cl)c(Cl)cc1NC(=O)c1ccc(N2CCNCC2)c(C#N)c1 | 0.9 µM | 48 min | 13.5 µM | 3.6 µM (≈ 1.4 µg/mL)
Cc1ccc(C)c(NC(=O)c2cc([N+](=O)[O-])c(F)cc2Cl)c1 | 2.4 µM |  |  | 
O=C(Nc1cccc(-c2nccs2)c1)c1ccc(N2CCNCC2)c([N+](=O)[O-])c1 | 1.4 µM |  |  | 
N#Cc1ccc(NC(=O)c2ccc(N3CCNCC3)c([N+](=O)[O-])c2)cc1 | 5.4 µM |  |  | 
O=C(Nc1ccc(Cl)c(Cl)c1)c1cc([N+](=O)[O-])c(F)cc1Cl | 0.9 µM |  | 4.2 µM | 
O=C(Nc1cccc(-c2cccnc2)c1)c1cc([N+](=O)[O-])c(F)cc1Cl | 2 µM |  |  | 
O=C(Nc1ccc(F)c(Cl)c1)c1cc([N+](=O)[O-])c(F)cc1Cl | 1 µM |  |  | 
O=C(Nc1cnc(Cl)c(Cl)c1)c1cc([N+](=O)[O-])c(F)cc1Cl | 0.5 µM |  |  | 
O=C(Nc1cccc(Cl)c1)c1ccc(F)c([N+](=O)[O-])c1 | 4 µM |  |  | 
CN1CCN(c2cc(Cl)c(C(=O)Nc3cccc(-c4nccs4)c3)cc2[N+](=O)[O-])CC1 | 2.1 µM |  |  | 
O=C(Nc1ccc(Cl)c(Cl)c1)c1ccc(N2CCNCC2)nc1 | 1.4 µM |  |  | 
O=C(Nc1cccc(-c2ncco2)c1)c1cc([N+](=O)[O-])c(F)cc1Cl | 0.9 µM |  |  | 
O=C(Nc1ccc(Cl)c(Cl)c1)c1cc([N+](=O)[O-])c(F)cc1F | 0.2 µM |  | 2.4 µM | 
COc1ccncc1C(=O)Nc1cc(-c2nc3ccccc3s2)ccc1C | 31 µM |  |  | 
Cc1ccc(-c2nc3ccccc3s2)cc1NC(=O)c1cc([N+](=O)[O-])c(NCCN)cc1Cl | 0.3 µM |  | 6.3 µM | 
O=C(Nc1cccc(-c2nc3ccccc3o2)c1)c1cc([N+](=O)[O-])c(F)cc1Cl | 0.9 µM |  | > 30 µM | 
